In ChEMBL document CHEMBL3352597, “Heck products of parthenolide and melampomagnolide-B as anticancer modulators that modify cell cycle progression” (Eur J Med Chem, 2014):
Active and inactive are the calls of the source. No cut-off for these calls is given here.

What was measured:
Type in all cases: functional
[1] = Anticancer activity against human UO31 cells
In short: (§1)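 NCI 60 human tumour cell line screen. A single-concentration pre-screen was run at 10^-5 M. Compounds selected from it were then tested at five concentrations, 10^-4 to 10^-8 M. Dose-response curves plotted cytotoxic effect against log10 of the drug concentration for each cell line. GI50 is the molar concentration giving 50% growth inhibition, and LC50 the concentration killing 50% of cells.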

MDA-MB-435 = assay: Anticancer activity against human MDA-MB-435 cells
In short: (§2)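 NCI 60 human cancer cell line panel, multiple-dose testing at five concentrations (10^-4, 10^-5, 10^-6, 10^-7 and 10^-8 M). Dose-response curves plot cytotoxic effect against log10 of drug concentration for each cell line. GI50 is the molar concentration giving 50% growth inhibition; LC50 is the concentration killing 50% of cells.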

SK-MEL-28 = assay: Anticancer activity against human SK-MEL-28 cells; in short: as §2
Malme-3M = assay: Anticancer activity against human MALME-3M cells; in short: as §2
HCC 2998 = assay: Anticancer activity against human HCC2998 cells; in short: as §2
DU-145 = assay: Anticancer activity against human DU145 cells after 48 hrs; conditions: DU-145, 48 h; in short: as §2
[2] = Anticancer activity against human MOLT4 cells; in short: as §2
U-251 = assay: Anticancer activity against human U251 cells; in short: as §1
SF-268 = assay: Anticancer activity against human SF268 cells; in short: as §2
[3] = Anticancer activity against human HCT15 cells; in short: as §2
[4] = Anticancer activity against human OVCAR8 cells; in short: as §2
T47D = assay: Anticancer activity against human T47D cells; in short: as §1
RXF 393 = assay: Anticancer activity against human RXF393 cells; in short: as §2
MDA-MB-231 = assay: Anticancer activity against human MDA-MB-231 cells; in short: as §2
786-0 = assay: Anticancer activity against human 786-0 cells; in short: as §2
ACHN = assay: Anticancer activity against human ACHN cells; in short: as §2
CAKI-1 = assay: Anticancer activity against human CAKI-1 cells; in short: as §2
CCRF-CEM = assay: Anticancer activity against human CCRF-CEM cells; in short: as §2
SK-MEL-2 = assay: Anticancer activity against human SK-MEL-2 cells; in short: as §2
UACC-62 = assay: Anticancer activity against human UACC62 cells; in short: as §1
IGROV-1 = assay: Anticancer activity against human IGROV1 cells; in short: as §2
SW-620 = assay: Anticancer activity against human SW620 cells; in short: as §1
NCI-H460 = assay: Anticancer activity against human NCI-H460 cells; in short: as §2
[5] = Anticancer activity against human UACC257 cells; in short: as §1
M14 = assay: Anticancer activity against human M14 cells; in short: as §2
KM12 = assay: Anticancer activity against human KM12 cells; in short: as §2
[6] = Anticancer activity against human OVCAR3 cells; in short: as §2
SNB-75 = assay: Anticancer activity against human SNB75 cells; in short: as §1
K562 = assay: Anticancer activity against human K562 cells; in short: as §2
[7] = Anticancer activity against human HCT116 cells; in short: as §2
A549 = assay: Anticancer activity against human A549 cells; in short: as §2
[8] = Anticancer activity against human SF295 cells; in short: as §2
HL-60(TB) = assay: Anticancer activity against human HL-60(TB) cells; in short: as §2
SN12C = assay: Anticancer activity against human SN12C cells; in short: as §2
HT-29 = assay: Anticancer activity against human HT-29 cells; in short: as §2
HOP-62 = assay: Anticancer activity against human HOP62 cells; in short: as §2
SR = assay: Anticancer activity against human SR cells; in short: as §1
NCI-H23 = assay: Anticancer activity against human NCI-H23 cells; in short: as §2
[9] = Anticancer activity against human COLO205 cells; in short: as §2
[10] = Anticancer activity against human RPMI8226 cells; in short: as §2
[11] = Anticancer activity against human OVCAR5 cells; in short: as §2
NCI-H226 = assay: Anticancer activity against human NCI-H226 cells; in short: as §2
[12] = Anticancer activity against human BT549 cells; in short: as §2
SK-MEL-5 = assay: Anticancer activity against human SK-MEL-5 cells; in short: as §2
[13] = Anticancer activity against human SF539 cells; in short: as §2
NCI-H522 = assay: Anticancer activity against human NCI-H522 cells; in short: as §2
[14] = Anticancer activity against human Hs 578T cells; in short: as §2
TK-10 = assay: Anticancer activity against human TK10 cells; in short: as §1
MDA-MB-468 = assay: Anticancer activity against human MDA-MB-468 cells; in short: as §2
[15] = Anticancer activity against human SKOV3 cells; in short: as §2
[16] = Anticancer activity against human LOXIMVI cells; conditions: LOX IMVI; in short: as §2
MCF7 = assay: Anticancer activity against human MCF7 cells; in short: as §2
[17] = Anticancer activity against human OVCAR4 cells; in short: as §2
NCI-H322M = assay: Anticancer activity against human NCI-H322M cells after 48 hrs; in short: as §2
[18] = Anticancer activity against human NCI-ADR-RES cells; in short: as §2
[19] = Anticancer activity against human PC3 cells; in short: as §2
A498 = assay: Anticancer activity against human A498 cells; in short: as §2
SNB-19 = assay: Anticancer activity against human SNB19 cells; in short: as §2
[20] = read-out: LC50 (the source's name)

## C/C1=C\CC[C@@]2(C)O[C@@H]2[C@H]2OC(=O)C(Cn3ccnc3I)[C@@H]2CC1 (stereo partly specified)
[1]; UO-31
  GI50: 10.8 µM
[1]; UO-31, read-out: LC50 (the source's name)
  CC50: 50 µM
MDA-MB-435
  GI50: 13.8 µM
MDA-MB-435; [20]
  CC50: 59.5 µM
SK-MEL-28
  GI50: 16.1 µM
SK-MEL-28; [20]
  CC50: 73 µM
Malme-3M
  GI50: 10.9 µM
Malme-3M; [20]
  CC50: 62.7 µM
HCC 2998
  GI50: inactive
  LC50: inactive
DU-145
  GI50: 18.8 µM
DU-145; [20]
  CC50: 68.3 µM
[2]; MOLT-4
  GI50: 19.6 µM
[2]; MOLT-4, read-out: LC50 (the source's name)
  CC50: 97.9 µM
U-251
  GI50: 36.7 µM
U-251; [20]
  CC50: > 100 µM
SF-268
  GI50: 23 µM
SF-268; [20]
  CC50: > 100 µM
[3]; HCT-15
  GI50: 10.7 µM
[3]; HCT-15, read-out: LC50 (the source's name)
  CC50: 55.6 µM
[4]; OVCAR-8
  GI50: 16.6 µM
[4]; OVCAR-8, read-out: LC50 (the source's name)
  CC50: 59.9 µM
T47D
  GI50: 9.88 µM
T47D; [20]
  CC50: 54.3 µM
RXF 393
  GI50: inactive
  LC50: inactive
MDA-MB-231
  GI50: 16.4 µM
  LC50 (concentration killing 50% of cells): 59.6 µM
786-0
  GI50: 14.3 µM
786-0; [20]
  CC50: 53 µM
ACHN
  GI50: 10.5 µM
ACHN; [20]
  CC50: 47.4 µM
CAKI-1
  GI50: 6.61 µM
CAKI-1; [20]
  CC50: 49.5 µM
CCRF-CEM
  GI50: 6.13 µM
CCRF-CEM; [20]
  CC50: 79.6 µM
SK-MEL-2
  GI50: 18.6 µM
SK-MEL-2; [20]
  CC50: 66.1 µM
UACC-62
  GI50: inactive
  LC50: inactive
IGROV-1
  GI50: 20 µM
IGROV-1; [20]
  CC50: 75.6 µM
SW-620
  GI50: 11.4 µM
SW-620; [20]
  CC50: 62.8 µM
NCI-H460
  GI50: 30.1 µM
NCI-H460; [20]
  CC50: > 100 µM
[5]; UACC-257
  GI50: 12 µM
[5]; UACC-257, read-out: LC50 (the source's name)
  CC50: 53.9 µM
M14
  GI50: 16.5 µM
M14; [20]
  CC50: 65.6 µM
KM12
  GI50: 43.2 µM
KM12; [20]
  CC50: > 100 µM
[6]; OVCAR-3
  GI50: 6.85 µM
[6]; OVCAR-3, read-out: LC50 (the source's name)
  CC50: 50.8 µM
SNB-75
  GI50: 19.3 µM
SNB-75; [20]
  CC50: > 100 µM
K562
  GI50: 7.36 µM
K562; [20]
  CC50: 90 µM
[7]; HCT-116
  GI50: 11.8 µM
[7]; HCT-116, read-out: LC50 (the source's name)
  CC50: 49 µM
A549
  GI50: 19.8 µM
A549; [20]
  CC50: > 100 µM
[8]; SF-295
  GI50: 32.1 µM
[8]; SF-295, read-out: LC50 (the source's name)
  CC50: > 100 µM
HL-60(TB)
  GI50: 6.9 µM
HL-60(TB); [20]
  CC50: 77.5 µM
SN12C
  GI50: 17.7 µM
SN12C; [20]
  CC50: 84.1 µM
HT-29
  GI50: 17.6 µM
HT-29; [20]
  CC50: 61.5 µM
HOP-62
  GI50: 47.4 µM
HOP-62; [20]
  CC50: > 100 µM
SR
  GI50: 13.6 µM
SR; [20]
  CC50: > 100 µM
NCI-H23
  GI50: 23.7 µM
NCI-H23; [20]
  CC50: > 100 µM
[9]; COLO 205
  GI50: 14.5 µM
[9]; COLO 205, read-out: LC50 (the source's name)
  CC50: 58.8 µM
[10]; RPMI-8226
  GI50: 17 µM
[10]; RPMI-8226, read-out: LC50 (the source's name)
  CC50: > 100 µM
[11]; OVCAR-5
  GI50: 13.7 µM
[11]; OVCAR-5, read-out: LC50 (the source's name)
  CC50: 52.5 µM
NCI-H226
  GI50: 15.4 µM
NCI-H226; [20]
  CC50: 62.3 µM
[12]; BT-549
  GI50: 15.9 µM
[12]; BT-549, read-out: LC50 (the source's name)
  CC50: 55.3 µM
SK-MEL-5
  GI50: 18.5 µM
  LC50: 95.6 µM
[13]; SF-539
  GI50: 16.7 µM
[13]; SF-539, read-out: LC50 (the source's name)
  CC50: 60.8 µM
NCI-H522
  GI50: 1710 nM
NCI-H522; [20]
  CC50: 6.34 µM
[14]
  GI50: 21.3 µM
[14]; [20]
  CC50: > 100 µM
TK-10
  GI50: inactive
  LC50: inactive
MDA-MB-468
  GI50: 11.1 µM
  LC50 (concentration killing 50% of cells): 60.4 µM
[15]; SK-OV-3
  GI50: 47.3 µM
[15]; SK-OV-3, read-out: LC50 (the source's name)
  CC50: > 100 µM
[16]
  GI50: 14.9 µM
[16]; [20]
  CC50: 60.9 µM
MCF7
  GI50: 9.79 µM
MCF7; [20]
  CC50: > 100 µM
[17]; OVCAR-4
  GI50: 13.2 µM
[17]; OVCAR-4, read-out: LC50 (the source's name)
  CC50: 60 µM
NCI-H322M
  GI50: 61.3 µM
NCI-H322M; [20]
  CC50: > 100 µM
[18]
  GI50: 31.2 µM
[18]; [20]
  CC50: > 100 µM
[19]; PC-3
  GI50: 23.1 µM
[19]; PC-3, read-out: LC50 (the source's name)
  CC50: 100 µM
A498
  GI50: 45.2 µM
A498; [20]
  CC50: > 100 µM
SNB-19
  GI50: > 100 µM
SNB-19; [20]
  CC50: > 100 µM
